Test results: ChEMBL document CHEMBL1152176, “Pyrazoline-based mycobactin analogues as MAO-inhibitors” (Bioorg Med Chem Lett, 2008)

Columns and labels:
[1] = Inhibition of rat liver monoamine oxidase by Lineweaver-Burke plot
[2] = biological target: T1, Amine oxidase [flavin-containing] B (Rattus norvegicus, UniProt P19643); test: Inhibition of MAOB in rat liver homogenates preincubated for 60 mins; format: tissue-based
T1 sequence (P19643 whole entry): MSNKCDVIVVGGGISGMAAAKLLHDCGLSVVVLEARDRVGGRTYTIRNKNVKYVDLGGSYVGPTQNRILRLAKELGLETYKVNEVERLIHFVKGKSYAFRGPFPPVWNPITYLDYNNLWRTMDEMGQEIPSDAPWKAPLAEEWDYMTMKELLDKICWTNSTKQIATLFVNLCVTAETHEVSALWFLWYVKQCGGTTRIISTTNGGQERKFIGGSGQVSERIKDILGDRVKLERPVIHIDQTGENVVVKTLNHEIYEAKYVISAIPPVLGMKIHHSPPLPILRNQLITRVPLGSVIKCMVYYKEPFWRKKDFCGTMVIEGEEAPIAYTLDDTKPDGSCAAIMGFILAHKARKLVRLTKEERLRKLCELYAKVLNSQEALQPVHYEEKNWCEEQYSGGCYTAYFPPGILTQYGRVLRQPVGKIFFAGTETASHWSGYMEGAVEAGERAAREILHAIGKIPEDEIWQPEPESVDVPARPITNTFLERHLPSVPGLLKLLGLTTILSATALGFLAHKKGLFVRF

[3] = biological target: T2, Amine oxidase [flavin-containing] A (Rattus norvegicus, UniProt P21396); test: Inhibition of MAOA in rat liver homogenates preincubated for 60 mins; format: tissue-based
T2 sequence (P21396 whole entry): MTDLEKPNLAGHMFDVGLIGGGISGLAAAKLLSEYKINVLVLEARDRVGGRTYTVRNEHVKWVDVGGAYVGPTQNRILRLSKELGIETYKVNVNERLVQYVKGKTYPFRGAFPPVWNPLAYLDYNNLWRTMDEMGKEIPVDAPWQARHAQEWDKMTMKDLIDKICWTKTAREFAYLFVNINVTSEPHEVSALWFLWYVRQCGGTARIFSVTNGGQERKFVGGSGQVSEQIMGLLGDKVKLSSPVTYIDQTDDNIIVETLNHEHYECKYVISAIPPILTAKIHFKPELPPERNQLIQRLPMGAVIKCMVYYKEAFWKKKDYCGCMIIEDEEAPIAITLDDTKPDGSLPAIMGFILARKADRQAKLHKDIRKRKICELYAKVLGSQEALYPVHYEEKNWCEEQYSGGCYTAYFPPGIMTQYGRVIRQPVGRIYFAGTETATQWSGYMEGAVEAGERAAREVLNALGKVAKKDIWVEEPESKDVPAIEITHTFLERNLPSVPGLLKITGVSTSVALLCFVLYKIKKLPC
Procedure, shortened: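 Rat liver MAO assayed by Holt's spectrophotometric method. The chromogenic mix was vanillinic acid, 4-aminoantipyrine and peroxidase type II in potassium phosphate pH 7.6, preincubated with p-tyramine. Inhibitors were preincubated with enzyme at 37 °C for 60 min. A498 was read at 37 °C for 60 min. IC50 came from residual activity versus [I]; mean of three independent experiments.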

Row | SMILES | Ki [1] | IC50 [2] | IC50 [3]
1 | Oc1ccccc1C1=NN(C(=S)Nc2ccccc2)C(c2ccccc2Cl)C1 (configuration not stated) | 18.6 µM | 455 µM | 20 µM
2 | Oc1ccccc1C1CC(c2ccccc2)=NN1C(=S)Nc1ccccc1 (configuration not stated) | 34.7 µM | 35.5 µM | 451 µM
3 | Oc1ccccc1C1=NN(C(=S)Nc2ccccc2)C(c2ccccc2)C1 (configuration not stated) | 40.2 µM | 439 µM | 49.2 µM
4 | Oc1ccccc1C1=NN(C(=S)Nc2ccccc2)C(c2cccs2)C1 (configuration not stated) | – | – | 5.56 µM
5 | Oc1ccc(C2=NN(C(=S)Nc3ccccc3)C(c3ccc(O)cc3)C2)cc1 (configuration not stated) | 30.6 µM | 486 µM | 32.1 µM
6 | COc1ccc(NC(=S)N2N=C(c3ccccc3O)CC2c2ccc(O)cc2)cc1 (configuration not stated) | 39.2 µM | 41.1 µM | 401 µM
7 | Cc1ccc(NC(=S)N2N=C(c3ccccc3O)CC2c2ccc(O)cc2)cc1 (configuration not stated) | 42.9 µM | 46.1 µM | 475 µM
8 | COc1ccc(NC(=S)N2N=C(c3ccccc3O)CC2c2ccc(O)c(OC)c2)cc1 (configuration not stated) | 60.5 µM | 477 µM | 48.9 µM
9 | COc1cc(C2CC(c3ccccc3O)=NN2C(=S)Nc2ccccc2OC)ccc1O (configuration not stated) | – | 201 µM | 170 µM
10 | COc1ccccc1NC(=S)N1N=C(c2ccc(O)cc2O)CC1c1ccc(O)cc1 (configuration not stated) | – | 171 µM | 148 µM
11 | COc1cc(C2CC(c3ccccc3O)=NN2C(=S)Nc2ccc(C)cc2)ccc1O (configuration not stated) | 75.1 µM | 481 µM | 50.6 µM
12 | COc1cc(C2CC(c3ccc(O)cc3O)=NN2C(=S)Nc2ccccc2OC)ccc1O (configuration not stated) | – | 170 µM | 180 µM
13 | COc1ccc(NC(=S)N2N=C(c3ccccc3O)CC2c2ccccc2O)cc1 (configuration not stated) | 36.2 µM | 40.8 µM | 470 µM
14 | COc1ccc(NC(=S)N2N=C(c3ccc(O)cc3O)CC2c2ccc(O)c(OC)c2)cc1 (configuration not stated) | 71.1 µM | 475 µM | 53.4 µM
15 | COc1ccc(NC(=S)N2N=C(c3ccc(O)cc3O)CC2c2ccc(O)cc2)cc1 (configuration not stated) | 85.5 µM | 456 µM | 69.6 µM
16 | COc1ccccc1NC(=S)N1N=C(c2ccccc2O)CC1c1ccc(O)cc1 (configuration not stated) | – | 144 µM | 151 µM
17 | Cc1ccccc1NC(=S)N1N=C(c2ccccc2O)CC1c1ccc(O)cc1 (configuration not stated) | – | 180 µM | 189 µM
18 | Cc1ccccc1NC(=S)N1N=C(c2ccccc2O)CC1c1ccccc1O (configuration not stated) | – | 180 µM | 170 µM

Row | SMILES | Ki [1] | IC50 [2] | IC50 [3]
19 | NC(=S)N1N=C(c2ccccc2O)CC1c1ccc(O)cc1 (configuration not stated) | 15.2 µM | 19.5 µM | 466 µM
20 | Oc1ccccc1C1=NN(C(=S)Nc2ccccc2)C(c2ccccc2O)C1 (configuration not stated) | 48.5 µM | 420 µM | 58.1 µM
21 | Oc1ccc(C2CC(c3ccccc3O)=NN2C(=S)Nc2ccccc2)cc1 (configuration not stated) | 50.5 µM | 400 µM | 67.2 µM
22 | COc1ccccc1C1CC(c2ccccc2O)=NN1C(=S)Nc1ccccc1 (configuration not stated) | 63.6 µM | 419 µM | 74.2 µM
23 | Oc1ccccc1C1=NN(C(=S)Nc2ccccc2)C(c2ccc(Cl)cc2)C1 (configuration not stated) | 20.1 µM | 400 µM | 23.2 µM
24 | COc1ccccc1NC(=S)N1N=C(c2ccccc2O)CC1c1ccccc1O (configuration not stated) | – | 171 µM | 144 µM
25 | Cc1ccc(NC(=S)N2N=C(c3ccccc3O)CC2c2ccccc2O)cc1 (configuration not stated) | 35 µM | 37.7 µM | 400 µM
26 | COc1cc(C2CC(c3ccccc3O)=NN2C(=S)Nc2ccccc2)ccc1O (configuration not stated) | 62.7 µM | 451 µM | 40.1 µM
27 | COc1cc(C2CC(c3ccc(O)cc3O)=NN2C(=S)Nc2ccccc2)ccc1O (configuration not stated) | 79.2 µM | 490 µM | 65.6 µM
28 | Oc1ccc(C2CC(c3ccccc3)=NN2C(=S)Nc2ccccc2)cc1 (configuration not stated) | 40.6 µM | 48.6 µM | 476 µM
29 | Oc1ccc(C2CC(c3ccc(O)cc3O)=NN2C(=S)Nc2ccccc2)cc1 (configuration not stated) | 80 µM | 470 µM | 58.6 µM
30 | COc1ccc(C2CC(c3ccccc3O)=NN2C(=S)Nc2ccccc2)cc1 (configuration not stated) | 2.5 µM | 415 µM | 2.84 µM
31 | Oc1ccccc1C1=NN(C(=S)Nc2ccccc2)C(c2ccco2)C1 (configuration not stated) | 27.5 µM | 440 µM | 33.4 µM
32 | COc1cc(C2CC(c3ccccc3O)=NN2C(=S)Nc2ccccc2C)ccc1O (configuration not stated) | – | 198 µM | 201 µM
33 | C#CCN(C)CCCOc1ccc(Cl)cc1Cl [CLORGILINE] | 1.99 µM | – | –
34 | O=C(NCCN1CCOCC1)c1ccc(Cl)cc1 [MOCLOBEMIDE] | 2.25 µM | 480 µM | –
35 | C#CCN(C)Cc1ccccc1 [PARGYLINE] | 3.25 µM | 3.85 µM | –
36 | C#CCN(C)[C@H](C)Cc1ccccc1 [SELEGILINE] | 1.9 µM | – | –
